Source: ChEMBL document CHEMBL1133665, “Secondary amides of (R)-3,3,3-trifluoro-2-hydroxy-2-methylpropionic acid as inhibitors of pyruvate dehydrogenase kinase” (J Med Chem, 2000)
pEC50: −log10 of the molar value. Blank lines part the entries; values can stand above or below the compound they belong to. Calls of active or inactive are those of the source. No cut-off for these calls is given here.

Experiments:
Homo sapiens [1] = organism: Homo sapiens; test: Effective concentration required to increase the oxidation of lactate in cellular assay using Human Skin Fibroblasts; Inactive; assay type: functional
Method in brief: (§1)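 Human fibroblasts harvested with trypsin 2-4 days post-confluence and assayed in suspension ((3.5-5) × 10^5 cells per tube) with test compound or solvent control. Equilibrated at 37 °C, then started with DMEM-S containing 25 µM lactate and 0.2 µCi/mL d,l-[1-14C]lactate. Gassed with 95% O2/5% CO2 and shaken 25 min at 37 °C. Stopped with TCA; released 14CO2 trapped and counted by scintillation. EC50 ± standard error.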

[2] = target: Pyruvate dehydrogenase kinase (Rattus norvegicus, UniProt Q63065+A6IPZ9+Q64536+O54937); test: Inhibitory activity tested against Pyruvate Dehydrogenase Kinase (PDHK) receptor from rats.; assay type: protein assay
Method in brief: (§2)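 Commercial PDH complex used as the kinase-containing preparation. PDHK inhibition read spectrophotometrically as NADH production at 340 nm, measured with and without ATP. IC50 ± standard error, from purified substances.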

[3] = target: Pyruvate dehydrogenase kinase (Rattus norvegicus) (UniProt Q63065+A6IPZ9+Q64536+O54937); test: Inhibition of Pyruvate Dehydrogenase Kinase (PDHK) receptor from rats; Inactive; assay type: protein assay; method in brief: as §2
Homo sapiens [4] = organism: Homo sapiens; test: Effective concentration required to increase the oxidation of lactate in cellular assay using Human Skin Fibroblasts; assay type: functional; method in brief: as §1
Rattus norvegicus [5] = test: In vivo %control of lactate in normal Sprague-Dawley rats after 2 hr at a dose of 300 umol/Kg; assay type: functional
Method in brief: (§3)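 Male Sprague-Dawley rats, about 200 g, randomly assigned to groups (n = 6/group) and fasted 24 h. Single oral dose of compound in 0.5% carboxymethylcellulose/0.2% Tween-80 (1 mL/100 g), or vehicle alone. Blood taken 2 h post-dose into heparin/fluoride tubes; lactate measured on a biochemistry analyzer. Expressed as percent of vehicle control; groups compared by two-tailed unpaired t-test.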

Rattus norvegicus [6] = test: In vivo %control of lactate in normal Sprague-Dawley rats after 2 hr at a dose of 30 umol/Kg; Not active; assay type: functional, organism-based; method in brief: as §3
Rattus norvegicus [7] = test: In vivo %control of lactate in normal Sprague-Dawley rats after 2 hr at a dose of 30 umol/Kg; assay type: functional; method in brief: as §3
Rattus norvegicus [8] = test: In vivo %control of lactate in normal Sprague-Dawley rats after 2 hr at a dose of 300 umol/Kg; Not active; assay type: functional, organism-based; method in brief: as §3

IA [3]: inactive | IC50 [2]: > 300 µM
SMILES: C[C@@H]1CN(Cc2ccccc2)[C@@H](C)CN1C(=O)[C@@](C)(O)C(F)(F)F

IC50 [2]: 0.034 µM
SMILES: C[C@@H]1CN(C(=O)[C@@](C)(O)C(F)(F)F)CCN1C(=O)c1ccc(C(=O)c2ccccc2)cc1 (stereo in doubt; 11g)
pEC50 (Homo sapiens [4]): 6.33 | Control (Rattus norvegicus [7]): 66%

IC50 [2]: 0.039 µM
SMILES: Cc1cc(C)c(S(=O)(=O)N2CCN(C(=O)[C@@](C)(O)C(F)(F)F)C[C@H]2C)c(C)c1

IC50 [2]: 0.0143 µM
SMILES: C[C@@H]1CN(C(=O)[C@@](C)(O)C(F)(F)F)[C@@H](C)CN1C(=O)OCc1ccccc1

IA [3]: inactive
SMILES: C[C@@H]1CN(C(=O)[C@@](C)(O)C(F)(F)F)CCN1

IC50 [2]: 9.8 µM
SMILES: C[C@](O)(C(=O)Nc1ccccc1Cl)C(F)(F)F

IC50 [2]: 0.04 µM
SMILES: COc1cc(C(=O)N2CCN(C(=O)[C@@](C)(O)C(F)(F)F)C[C@H]2C)cc(OC)c1OC
pEC50 (Homo sapiens [4]): 6.80 | Control (Rattus norvegicus [7]): 71% | Control (Rattus norvegicus [5]): 60%

IC50 [2]: 15 µM
SMILES: O=C(NC1C2CC3CC(C2)CC1C3)C1(O)CC1 (configuration not stated)

IC50 [2]: 2.16 µM
SMILES: CC(O)(C(=O)N1CCC(Cc2ccccc2)CC1)C(F)(F)F (configuration not stated)
pEC50 (Homo sapiens [4]): 4.54 | NA (Rattus norvegicus [8]): inactive

IC50 [2]: 0.013 µM
SMILES: C[C@@H]1CN(C(=O)[C@@](C)(O)C(F)(F)F)[C@@H](C)CN1C(=O)C1CCCCC1

IA [3]: inactive
SMILES: CC(=O)C(=O)NC1C2CC3CC(C2)CC1C3 (configuration not stated)

IA [3]: inactive
SMILES: CC(Oc1ccccc1)(C(=O)NC1CCCCC1)C(F)(F)F (configuration not stated)

IC50 [2]: 30 µM
SMILES: O=C(N1CCC(Cc2ccccc2)CC1)C(Cl)(Cl)Cl

IC50 [2]: 5.56 µM
SMILES: C[C@@](O)(C(=O)N1CCN(S(=O)(=O)c2ccccc2)CC1)C(F)(F)F

IA [3]: inactive
SMILES: COC(C)(C(=O)NC1C2CC3CC(C2)CC1C3)C(F)(F)F (configuration not stated)

IC50 [2]: 0.021 µM
SMILES: C[C@@H]1CN(C(=O)[C@@](C)(O)C(F)(F)F)CCN1C(=O)OCc1ccccc1

IA [3]: inactive
SMILES: CC(C)NC(=O)N1CCC(Cc2ccccc2)CC1

IC50 [2]: 0.3 µM
SMILES: C[C@@](O)(C(=O)Nc1ccccc1Cl)C(F)(F)F
pEC50 (Homo sapiens [4]): 5.27 | NA (Rattus norvegicus [8]): inactive

IC50 [2]: 6 µM
SMILES: C[C@@](O)(C(=O)N1CCN(/C(=N/C#N)Oc2ccccc2)CC1)C(F)(F)F

IA [3]: inactive
SMILES: C[C@@](O)(C(=O)N1CCNCC1)C(F)(F)F

IA [3]: inactive
SMILES: CC(C)CC(Cl)C(=O)N1CCC(Cc2ccccc2)CC1 (configuration not stated)

IC50 [2]: 0.0045 µM
SMILES: C[C@@H]1CN(C(=O)[C@@](C)(O)C(F)(F)F)[C@@H](C)CN1S(=O)(=O)c1cccc2ccccc12
NA (Rattus norvegicus [6]): inactive

IC50 [2]: 5.02 µM
SMILES: C[C@@](O)(C(=O)N1CCN(C(=O)c2cccc3ccccc23)CC1)C(F)(F)F

IC50 [2]: 10 µM
SMILES: CC(C)(O)C(=O)NC1C2CC3CC(C2)CC1C3 (configuration not stated)

The next lines start with the compound.

SMILES: CC(C)(C)C(=O)N1CCC(Cc2ccccc2)CC1
IA (Homo sapiens [1]): inactive | IC50 [2]: 282 µM

SMILES: C[C@@](O)(C(=O)N1CCCN(C(=O)c2ccccc2)CC1)C(F)(F)F
IC50 [2]: 5.62 µM

SMILES: C[C@@](O)(C(=O)N1CCN(c2ccccn2)CC1)C(F)(F)F
pEC50 (Homo sapiens [4]): 4.89 | IC50 [2]: 3.37 µM | Control (Rattus norvegicus [5]): 68%

SMILES: C[C@@H]1CN(C(=O)[C@@](C)(O)C(F)(F)F)CCN1c1cc([N+](=O)[O-])ccn1
IC50 [2]: 0.112 µM | NA (Rattus norvegicus [6]): inactive

SMILES: COC(C)(C(=O)Nc1ccccc1Cl)C(F)(F)F (configuration not stated)
IA [3]: inactive

SMILES: C[C@@](O)(C(=O)N1CCCN(Cc2ccccc2)CC1)C(F)(F)F
IC50 [2]: 47 µM

SMILES: COC(=O)N1CCC(Cc2ccccc2)CC1
IC50 [2]: 1000 µM

SMILES: CC(C)(O)C(=O)N1CCC(Cc2ccccc2)CC1
IC50 [2]: 150 µM

SMILES: CC(=O)N1CCCCC1
IA [3]: inactive

SMILES: C[C@@H]1CN(C(=O)[C@@](C)(O)C(F)(F)F)CCN1Cc1ccccc1
IC50 [2]: > 1 µM

SMILES: C/N=C(/S)N1CCC(Cc2ccccc2)CC1
IC50 [2]: 560 µM

SMILES: CC(C)[C@H]1CN(C(=O)c2ccc(C#N)cc2)[C@H](C)CN1C(=O)[C@@](C)(O)C(F)(F)F
IC50 [2]: 17 µM

SMILES: O=C(NC1C2CC3CC(C2)CC1C3)C(O)(C(F)(F)F)C(F)(F)F (configuration not stated)
IC50 [2]: 17 µM

SMILES: C[C@@](O)(C(=O)NC1CCCCC1)C(F)(F)F
IC50 [2]: 6.2 µM

SMILES: CC1(C(F)(F)F)OC(=O)N(C2CCCCC2)C1=O (stereo in doubt; 9)
IA [3]: inactive

SMILES: CC(Cl)C(=O)N1CCC(Cc2ccccc2)CC1 (configuration not stated)
IC50 [2]: 2.6 µM

SMILES: CNC(=O)N1CCCCC1
IA [3]: inactive

SMILES: C[C@@H]1CN(C(=O)[C@@](C)(O)C(F)(F)F)CCN1C(=O)c1cc(Cl)cc(Cl)c1
IC50 [2]: 0.028 µM
